Compounds with a hit are over-represented: about 2.1% of the library has one in this group of screens.
GRK2 inh: inhibitors of human GRK2 displacing RNA aptamer | bead flow cytometry, FAM-aptamer displacement from GRK2 | inhibition of aptamer binding, % at 10 µM | hit rate 0.59% among 330,000 | AID 488847;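 active = inhibition of aptamer binding above 40%, roughly 3 SD of noise, on plates passing a quality check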;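 also: median bead fluorescence of bound FAM aptamer so fluorescent compounds give negative values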
Target sequence (P25098 whole entry, looked up): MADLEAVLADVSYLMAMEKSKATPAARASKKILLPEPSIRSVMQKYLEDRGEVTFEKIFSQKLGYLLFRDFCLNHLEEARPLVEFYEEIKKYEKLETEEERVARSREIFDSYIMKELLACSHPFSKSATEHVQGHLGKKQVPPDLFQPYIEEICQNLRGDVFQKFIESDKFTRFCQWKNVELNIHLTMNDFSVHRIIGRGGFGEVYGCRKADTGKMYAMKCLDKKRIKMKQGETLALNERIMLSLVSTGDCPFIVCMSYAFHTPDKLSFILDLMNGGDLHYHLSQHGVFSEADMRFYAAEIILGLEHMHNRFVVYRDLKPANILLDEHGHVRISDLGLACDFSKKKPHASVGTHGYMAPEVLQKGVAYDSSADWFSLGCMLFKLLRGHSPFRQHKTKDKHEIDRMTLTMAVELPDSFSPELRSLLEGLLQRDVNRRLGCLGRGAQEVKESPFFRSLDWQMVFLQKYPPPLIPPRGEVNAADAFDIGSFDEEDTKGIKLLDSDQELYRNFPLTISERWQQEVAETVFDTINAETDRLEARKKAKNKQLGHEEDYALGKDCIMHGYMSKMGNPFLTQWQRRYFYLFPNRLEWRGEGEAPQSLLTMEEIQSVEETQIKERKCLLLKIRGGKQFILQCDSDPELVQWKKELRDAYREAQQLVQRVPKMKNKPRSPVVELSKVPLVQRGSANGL
SUMO1 PPI mod: alters human SUMO1 binding to SIM partners. AID 602429. SUMO1 binding to a labelled peptide, TR-FRET, 1 h. inhibition, % at 20 µM. hit rate 0.33% among 360,000; in the data active = inhibition above about 37%
Scp-1 inhibitor: blocks human Scp-1 phosphatase activity. Q9GZU7. hit rate 0.88% among 340,000. inhibition, % at 20 µM. Recombinant Scp1, phosphopeptide, malachite green phosphate absorbance. AID 493091;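 active = inhibition above about 50% at 20 µM, limit read from the data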;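 also: plate controls were DMSO wells with enzyme for no effect and wells lacking enzyme for full effect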
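Test system: SCP-1 phosphatase catalytic domain, residues 76-261; measured by: colorimetric phosphate reagent with accelerator and stabiliser, absorbance at 630 nm; timing: enzyme reaction 45 min at room temperature, colour 5 min, stabilisation 30 min; also added: Phosphorylated 17-residue peptide substrate; compound dosing: one concentration, 20 µM, with 1.0% DMSO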
STEP inh: inhibitors of human striatal-enriched phosphatase STEP; recombinant STEP, OMFP fluorogenic substrate, fluorescence; inhibition, % at 20 µM; hit rate 0.25% among 360,000;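 active = inhibition at 20 µM, scaled per plate between control wells, above about 37%, limit read from the data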;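 also: 0% = DMSO with enzyme and substrate and 100% = substrate only without enzyme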
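Assay system: isolated STEP enzyme / Timing: 20 min at room temperature, dark / Doses: 20 µM, 1% DMSO / Technique: fluorescence intensity, excitation 480 nm, emission 540 nm / Reagent: fluorogenic phosphatase substrate OMFP at 25 µM final / Measure: percent inhibition scaled to no-enzyme and uninhibited-enzyme controls, plate-pattern corrected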
LMPTP block: LMPTP (human) inhibition; AID 651560; inhibition, % at 20 µM; recombinant LMPTP-A, OMFP fluorogenic substrate, fluorescence intensity; hit rate 0.22% among 360,000;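 active = compounds that cut the enzyme signal by at least half of the control window in the single-dose screen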;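 also: plate controls were DMSO wells with enzyme plus substrate for no effect and substrate without enzyme for full effect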
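Material: LMPTP-A; amount: 0.625 nM enzyme; doses: single 20 µM dose; times: reaction 50 min, room temperature, dark; technique: fluorescence intensity of OMFP turnover product; benchmarks: no-enzyme and uninhibited controls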
DNMT1 inh: inhibitors of human DNMT1; inhibition (reported as % activation of signal), % at 10 µM; DNMT1 molecular beacon, Hinp1I cleavage, fluorescence; P26358; hit rate 0.83% among 360,000; in the data active = inhibition above about 50%
* = called active by the depositor; . = no result shown.

SMILES	GRK2 inh	SUMO1 PPI mod	Scp-1 inhibitor	STEP inh	LMPTP block	DNMT1 inh
O=C(Cn1c(=O)oc2cc(S(=O)(=O)N3CCCC3)ccc21)Nc1ccccn1	.	2	.	-2	-1	-3
CCCCNC(=O)C1(C)CCCCCN1Cc1cc2ccccc2o1 (stereo not given)	.	3	.	3	3	-2
COc1cc(/C=C2/C(=O)NN(c3ccc(Cl)c(Cl)c3)C2=O)cc([N+](=O)[O-])c1O	4	9	92*	9	6	10
C/C(=N\NC(=O)Nc1ccccc1)c1ccc2ccccc2c1	100*	-1	-1	2	0	5
O=C(O)c1cc(N2N=C(C(F)(F)F)/C(=C/C=C/c3ccco3)C2=O)ccc1Cl	.	105*	69*	94*	78*	84*
O=C(Cc1cccs1)N/N=C/c1ccccn1	0	3	-7	-5	-1	3
N#Cc1ccccc1OCC(=O)OCC(=O)N1CCCC1	0	-4	-8	-4	-1	0
Cc1ccc(CNc2ccc(O)cc2)cc1	.	68*	-7	8	18	-6
COc1ccccc1N(CC(=O)Nc1cc(C)on1)S(=O)(=O)c1cccc(C(F)(F)F)c1	2	2	1	-4	2	-2
O=C(c1cccs1)c1no[n+]([O-])c1C(=O)c1cccs1	0	13	-9	33	0	64*
O=C(COC(=O)c1cccc2ccccc12)Nc1ncc(C(F)(F)F)cc1Cl	0	12	-4	0	1	1
Cc1c(NC(=O)c2cccc(S(=O)(=O)N3CCOCC3)c2)c(=O)n(-c2ccccc2)n1C	1	1	-4	-4	-2	0
CSCC(=O)N1CCc2ccc(NC(=O)c3ccccc3Cl)cc2C1	0	-1	-10	4	0	-1
Cc1cc(N)ccc1N1CCCC1	0	2	3	24	68*	83*
NC(=O)c1nc[nH]c1C(=O)Nc1cccc(C(F)(F)F)c1	0	9	-6	-1	-3	4
Cc1ccc(S(=O)(=O)N(C)C)cc1NC(=O)C1CCCN(C(=O)c2ccc(Cl)cc2)C1 (stereo not given)	0	2	-7	4	2	23
CCOC(=O)N1CCC(NC(=O)c2cc3c(-c4ccc(Cl)cc4)nn(C)c3s2)CC1	1	73*	-15	3	1	-14
C#CCOCCOCCOCCNc1nc(N2CCN(C(=O)CCCCCCCCCCNC(=O)Cn3cc(C[C@@H](C)O)nn3)CC2)nc(N2CCN(C(=O)CCCCCCCCCCNC(=O)[C@H](CCCN=C(N)N)n3cc(C[C@@H](C)CC)nn3)CC2)n1	0	106*	25	5	13	-108
CCCc1nc2ccccc2n1C(C(=O)NC(C)(C)C)C1CC1 (stereo not given)	.	4	.	.	-1	.
C[C@H](NC(=O)[C@@H]1Cc2ccccc2CN1)C(=O)NCC1CCCO1 (stereo not given in full)	1	2	-13	-3	-1	-2
Cc1ccc(NC(=O)Nn2cnnc2)cc1Cl	2	49*	-6	-2	0	2
N#Cc1cccc(NC(=O)CSc2ccc3c4c(cccc24)C(=O)c2ccccc2-3)c1	0	-14	42	-9	27	82*
c1ccc(CSc2nnc(-c3ccco3)o2)cc1	0	44*	-10	0	0	4
COc1ccccc1N1CCN(C(c2cc3cc(C)ccc3[nH]c2=O)c2nnnn2C2CCCC2)CC1 (stereo not given)	1	45*	-5	-13	-1	-5
CCn1nnnc1SCC(=O)NC1Cc2ccccc2C1	0	-1	-8	1	-1	5
SMILES	GRK2 inh	SUMO1 PPI mod	Scp-1 inhibitor	STEP inh	LMPTP block	DNMT1 inh
COC(=O)c1ccc(N2C(c3cc(OC)cc(OC)c3)=Cc3ccc(-c4ccc(C(N)=O)cc4)cc3C2CC(=O)C2CC2)cc1 (stereo not given)	.	2	.	.	2	.
O=C(O)COc1ccc(Br)cc1C(c1c(C(=O)O)[nH]c2ccccc12)c1c(C(=O)O)[nH]c2ccccc12	21	6	-15	-1	0	-4
CC1CCCN(C(C(=O)Nc2ccc3c(c2)OCO3)c2ccccc2)C1 (stereo not given)	0	0	-3	-3	-1	-1
Brc1ccc2nc(-c3ccco3)c(CC3CCCCC3)n2c1	.	23	.	4	19	69*
Cc1cccn2c(=O)nc(SCC(=O)N3CCN(c4ccccc4)CC3)nc12	0	-1	4	2	0	2
C=CCNc1ncnc2c1ncn2[C@H]1CN(CCN2CCOCC2)C[C@@H](CO)O1	.	-1	.	2	1	0
O=C(Nc1ccc(S(=O)(=O)N2CCOCC2)cc1)C1CC1	0	0	-6	-2	1	2
COc1ccc(NC(=O)c2cc(C3CCCCN3C(=O)c3ccc(NC(C)=O)cc3)on2)c(C)c1 (stereo not given)	.	3	.	0	-2	-3
CC1CCCC(NC(=O)c2cc(S(=O)(=O)N3CCCCC3)c[nH]2)C1C (stereo not given)	.	2	.	4	-1	-2
O=C(O)c1[nH]c2ccccc2c1C(c1ccccc1)c1c(C(=O)O)[nH]c2ccccc12	51*	7	-15	2	1	2
Cc1ccccc1S(=O)(=O)NC(=O)C1(C)CCN1C(=O)c1cccc(F)c1 (stereo not given)	.	1	.	-2	0	1
CCC/C(C#Cc1ccc(N(C)C)cc1)=C1/c2ccccc2C(=O)N1c1ccccc1	0	-6	57*	-30	3	10
O=C(CCCN1C(=O)/C(=C\c2ccccc2)SC1=S)Nc1ccc(O)cc1C(=O)O	0	-21	7	3	1	1
Nc1c(C(=O)NCc2ccccc2)c2nc3ccccc3nc2n1CCCN1CCOCC1	2	43*	-4	3	-4	47
O=C(C=P(c1ccccc1)(c1ccccc1)c1ccccc1)c1ccccc1-c1ccccc1C(=O)C=P(c1ccccc1)(c1ccccc1)c1ccccc1	.	-39	36	7	59*	8
CCN(c1ccccc1)S(=O)(=O)c1ccc2c(c1)N(C(C)=O)CCS2	0	-1	-11	-1	1	2
Oc1cccc(/C=N/Nc2nn3cnnc3c3ccccc23)c1	3	84*	-1	-3	7	0
CC1CCCC(C)N1C(=O)COC(=O)c1cc(F)c(F)cc1Cl (stereo not given)	2	0	-6	1	0	4
O=C(Nc1cccc([N+](=O)[O-])c1)c1cc2ccccc2cc1O	0	33	89*	5	4	2
COc1ccc(/C=N/Nc2nc(C(=O)O)cs2)cc1	4	6	41	18	64*	9
CC(C)NC(=O)C1(C)CN(S(C)(=O)=O)CC(=O)N1CCOc1ccccc1 (stereo not given)	.	0	.	.	-1	.
